From ChEMBL document CHEMBL1141112, “Synthesis and antiinflammatory activity of coumarin derivatives” (J Med Chem, 2005) come the findings set out here.

By Inhibition is commonly meant the change of the read-out against control, counted positive when it falls. High values mean a response far below the control, low ones a response near the control. In general, IC50 refers to the concentration that inhibits the measured activity by half.

SMILES strings stand for the structures. Calls of active or inactive are those of the source. The calls are words filed in the database; no cut-off is given here. Bounds are passed on as bounds.

Experiment [1] can be described thus: Percent heme protein dependent lipid peroxidation (0.1 mM) upon incubation for 10 min at 37 degree C. in pH 7.4 with arachidonic acid and H2O2; no action. Type of experiment: functional. The procedure, abridged:
(§1)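 Heme 50 μM, arachidonic acid 0.4 mM, test compound and H2O2 0.5 mM incubated together for 10 min at 37 °C in KH2PO4–KOH buffer (50 mM, pH 7.4). Tested at 0.1 and 1 mM. At least triplicate; absorbance SD under 10% of mean.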

Another experiment deals with Rattus norvegicus. Kind of experiment: Percent inhibition of carrageenan 2% (0.1 mL intradermal) induced paw edema at the i.p. dose of 0.01 m mol/kg in fisher 344 rats; n=5. Type of experiment: functional. The procedure, abridged:
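Right hind paw edema in Fischer 344 rats (150–200 g) induced by intradermal 0.1 mL 2% carrageenin in water. Rats killed 3.5 h after carrageenin; injected minus uninjected paw weight compared with water-treated controls and expressed as percent inhibition. Mean of two experiments, five animals per group; Student's t-test.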

A short description of experiment [2]: Percent heme protein dependent lipid peroxidation (1 mM) upon incubation for 10 min at 37 degree C. in pH 7.4 with arachidonic acid and H2O2; no action. Type of experiment: functional. The procedure, abridged:
as §1

Experiment [3] deals with T1, Seed linoleate 13S-lipoxygenase-1 (Glycine max, UniProt P08170).
T1 sequence (P08170 whole entry): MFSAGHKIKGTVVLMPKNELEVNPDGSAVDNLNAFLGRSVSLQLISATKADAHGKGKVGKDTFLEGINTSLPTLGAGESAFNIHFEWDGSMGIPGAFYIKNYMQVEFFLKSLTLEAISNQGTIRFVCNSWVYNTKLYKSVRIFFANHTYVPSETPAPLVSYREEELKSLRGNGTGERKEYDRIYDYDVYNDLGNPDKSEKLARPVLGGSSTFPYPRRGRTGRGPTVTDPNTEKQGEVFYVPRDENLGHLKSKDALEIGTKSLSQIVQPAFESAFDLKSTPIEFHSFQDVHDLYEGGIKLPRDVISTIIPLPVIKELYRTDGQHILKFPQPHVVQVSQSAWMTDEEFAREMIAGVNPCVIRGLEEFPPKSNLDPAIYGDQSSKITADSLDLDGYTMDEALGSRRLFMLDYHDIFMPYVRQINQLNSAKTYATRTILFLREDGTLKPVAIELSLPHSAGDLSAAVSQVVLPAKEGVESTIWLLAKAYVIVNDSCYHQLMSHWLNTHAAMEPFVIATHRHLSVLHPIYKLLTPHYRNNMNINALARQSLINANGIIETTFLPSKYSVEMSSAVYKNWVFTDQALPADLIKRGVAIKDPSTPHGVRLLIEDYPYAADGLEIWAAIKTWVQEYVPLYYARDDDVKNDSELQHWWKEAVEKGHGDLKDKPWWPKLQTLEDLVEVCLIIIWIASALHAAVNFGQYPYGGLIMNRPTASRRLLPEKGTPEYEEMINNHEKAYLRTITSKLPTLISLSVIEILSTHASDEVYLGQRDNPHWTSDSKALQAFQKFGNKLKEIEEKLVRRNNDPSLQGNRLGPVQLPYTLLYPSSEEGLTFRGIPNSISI
Briefly: Inhibitory concentration against soybean lipoxygenase upon incubation with sodium linoleate (0.1 mM) at RT. The procedure, abridged: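 Soybean lipoxygenase (0.2 mL enzyme solution, 1/3 ×10^4 w/v in saline) incubated at room temperature with test compounds in ethanol and sodium linoleate 0.1 mM as substrate. Conversion to 13-hydroperoxylinoleic acid followed at 234 nm and compared with NDGA as standard inhibitor. Run at least in triplicate; SD of absorbance under 10% of mean.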

Experiment [4] is described as follows: Superoxide radical scavenging activity at 1 mM upon incubation for 2 min at RT in pH 7.4 with PMS, NADH and NBT by nitroblue tetrazolium method.
Experiment [5] in a line: Superoxide radical scavenging activity at 1 mM upon incubation for 2 min at RT in pH 7.4 with PMS, NADH and NBT by nitroblue tetrazolium method; no action.
The nature of experiment [6]: Percent heme protein dependent lipid peroxidation at (1 mM) upon incubation for 10 min at 37 degree C. in pH 7.4 with arachidonic acid and H2O2. Type of experiment: functional. In short, it runs like this:
as §1

Experiment [7] is described as follows: Percent heme protein dependent lipid peroxidation at (0.1 mM) upon incubation for 10 min at 37 degree C. in pH 7.4 with arachidonic acid and H2O2. Type of experiment: functional. In short, it runs like this:
as §1

On to `CN1COc2ccc3ccc(=O)oc3c2C1`, for which the Lipid peroxidation result in experiment [1] and in experiment [2] was “No action” throughout. The same compound gave an Inhibition with Rattus norvegicus of 53.6%. Also, the half-maximal inhibitory concentration (IC50) in experiment [3] is 42 µM.

For the compound `NCCCNCc1c(O)ccc2ccc(=O)oc12`, the Lipid peroxidation entry in experiment [1] and in experiment [2] was “No action” in each case. This compound also came in with an Inhibition in the experiment with Rattus norvegicus of 53.4%. Further, in experiment [3], the half-maximal inhibitory concentration (IC50) is above 1000 µM. The compound further displayed a Scavenging Activity in experiment [4] of 50%.

As for `CCCCCN(CCCCC)Cc1c(O)ccc2ccc(=O)oc12`, the Lipid peroxidation entry in experiment [1] is “No action”; in experiment [6] it was 13.7%. In experiment [5], the “Scavenging Activity” value was “No action”. Also, the Inhibition in the experiment on Rattus norvegicus came to 46.2%. Further, the IC50 in experiment [3] was 13 µM.

With `CC(C)CNCc1c(O)ccc2ccc(=O)oc12`, the Lipid peroxidation result in experiment [1] and in experiment [2] was “No action” in each case. For the same compound, in the experiment with Rattus norvegicus, the Inhibition is 55.4%. The IC50 in experiment [3] stood at 47 µM. Further, in experiment [4], the Scavenging Activity was 33.3%.

With `O=c1ccc2ccccc2o1` [COUMARIN], the figures for the Lipid peroxidation in experiment [7] and in experiment [6] were 9.1% and 19.2%, respectively. Besides, in the experiment on Rattus norvegicus, the Inhibition is 30.2%. In experiment [4], this compound showed a Scavenging Activity of 88.9%.

Consider `O=c1ccc2ccc(O)c(CNCCc3ccccc3)c2o1`, for which the Lipid peroxidation came to 18.2% in experiment [7] and 5.5% in experiment [6]. In the experiment on Rattus norvegicus, this compound had an Inhibition of 31.2%. In experiment [3], this compound had an IC50 of 41 µM. The Scavenging Activity in experiment [4] was 22.2%.

For the compound `O=c1ccc2ccc(O)c(CN3CCCCC3)c2o1`, the Lipid peroxidation result is “No action” in experiment [1] and 7.6% in experiment [6]. The “Scavenging Activity” value in experiment [5] was “No action”. The compound also yielded an Inhibition with Rattus norvegicus of 47.4%. Further, the IC50 in experiment [3] worked out at 37 µM.

Regarding `CCNCc1c(O)ccc2ccc(=O)oc12`, the Lipid peroxidation result in experiment [1] is “No action”; in experiment [6], 5.5%. Moreover, the “Scavenging Activity” value in experiment [5] was “No action”. The same compound returned an Inhibition with Rattus norvegicus of 53.6%. The compound further returned an IC50 in experiment [3] of 52 µM.

Take `CC(Cc1ccc(O)c(O)c1)C(C)Cc1ccc(O)c(O)c1` (stereo not given): the Lipid peroxidation result in experiment [7] was “inactive”. In addition, the “Scavenging Activity” value in experiment [5] was “inactive”. Moreover, the Lipid peroxidation in experiment [6] was found to be 26.1%.

Take `NCCNCc1c(O)ccc2ccc(=O)oc12`: the results for the Lipid peroxidation result in experiment [1] and in experiment [6] were “No action” and 22.1%, respectively. In addition, in experiment [5], the “Scavenging Activity” value was “No action”. In the experiment on Rattus norvegicus, this compound displayed an Inhibition of 56%. In addition, the IC50 in experiment [3] was above 1000 µM.

Turning to `COc1ccc2c(c1)c(CC(=O)O)c(C)n2C(=O)c1ccc(Cl)cc1` [INDOMETHACIN], the Inhibition in the experiment on Rattus norvegicus is 47%.

For the compound `O=c1ccc2ccc(O)c(CNCc3ccccc3)c2o1`, the Lipid peroxidation is 19.5% in experiment [7] and 35.6% in experiment [6]. Also, in experiment [5], the “Scavenging Activity” value is “No action”. In the experiment on Rattus norvegicus, this compound displayed an Inhibition of 47.5%. This compound gave an IC50 in experiment [3] of 44 µM.

As for `CCCCCNCc1c(O)ccc2ccc(=O)oc12`, the figures for the Lipid peroxidation in experiment [7] and in experiment [6] were 8.6% and 5.7%, respectively. In experiment [5], the “Scavenging Activity” value is “No action”. Besides, the Inhibition in the experiment on Rattus norvegicus was found to be 52.7%. Further, in experiment [3], the IC50 came out at 59 µM.

As to `O=C(O)/C=C/c1ccc(O)c(O)c1`, the Lipid peroxidation entry in experiment [1] was “inactive”. In addition, the Scavenging Activity in experiment [4] came out at 86.1%. For the same compound, the Lipid peroxidation in experiment [6] was determined as 5.5%.
